bovine MsrA act: activates bovine MsrA enzyme. purified bovine MsrA, absorbance read-out. activation, % at 10.6 µM. 360,000 compounds, 0.3% hits. AID 602163; in the data active = activation above about 7.5%;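 note: 0% = vehicle and 100% = reference activator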
NR2E3 ag-1: activates human photoreceptor nuclear receptor NR2E3 | Q9Y5X4 | GST-NR2E3/biotin-RetCOR TR-FRET, 1536-well | inhibition of corepressor binding, % at 4.78 µM | 320,000 compounds, 0.12% hits | AID 2300;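 active = percent inhibition above the cutoff of mean plus 3 SD of all tested compounds, set per screening campaign, cut at about 20% in these data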;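 note: 0% = DMSO wells and 100% = biotin wells as full block of FRET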
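System: GST-tagged NR2E3 plus biotinylated RetCOR corepressor; Buffer or medium: pH 7.5 Tris-based buffer; Probe or stimulus: RetCOR corepressor, biotinylated, 7 nM; Doses: compound at 4.8 µM, single dose; Schedule: 5 h incubation at 4 °C; Technique: time-resolved FRET; Evaluation: percent inhibition of TR-FRET ratio; Replication: one well per compound, singlicate testing.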
GalR3 antag: antagonists of human GalR3; O60755; HEK293 GalR3-CNG cAMP membrane potential fluorescence; galR3 body fused to GalR1 C-terminus; inhibition, % at 3 µM; 360,000 compounds, 0.44% hits;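 active = inhibition above the screen-wide average plus 3 SD, cut at about 13% in these data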;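 note: forskolin and galanin both at EC90 stimulate the cells; cAMP rise reported by CNG channel membrane potential dye signal; 0% = forskolin plus galanin with DMSO and 100% = forskolin alone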
Target sequence (O60755 1-299 limits assumed): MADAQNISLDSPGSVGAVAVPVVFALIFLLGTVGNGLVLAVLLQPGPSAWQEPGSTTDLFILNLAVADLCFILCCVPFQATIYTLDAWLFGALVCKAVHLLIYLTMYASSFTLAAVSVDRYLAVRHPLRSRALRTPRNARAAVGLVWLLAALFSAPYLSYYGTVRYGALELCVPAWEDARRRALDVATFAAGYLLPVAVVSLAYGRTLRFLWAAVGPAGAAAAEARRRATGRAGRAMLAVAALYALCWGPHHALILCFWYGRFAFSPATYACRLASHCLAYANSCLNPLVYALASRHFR
MsrA inhibitor: inhibitors of bovine MsrA | 360,000 compounds, 0.75% hits | purified bovine MsrA, absorbance read-out | AID 651718 | inhibition, % at 15.5 µM; in the data active = inhibition above about 4.5%;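 note: 0% = vehicle wells with enzyme and 100% = reference inhibitor wells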
NR2E3 ag-2: human photoreceptor-specific nuclear receptor agonism; Q9Y5X4; CHO-S Gal4-NCOR/VP16-NR2E3 two-hybrid, luciferase; inhibition of corepressor binding, % at 3.98 µM; 360,000 compounds, 0.35% hits; AID 602229;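 active = inhibition above the mean of all tested compounds plus 3 SD, cut at about 70% in these data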;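 note: 0% = DMSO with NR2E3 transfected cells and 100% = cells lacking NR2E3 construct; higher means lower luciferase signal from less NR2E3 corepressor binding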
NadD inh: blocks S. aureus nicotinate mononucleotide adenylyltransferase; inhibition, % at 20 µM; 360,000 compounds, 0.78% hits; purified NadD enzyme, colorimetric absorbance read-out; in the data active = inhibition above about 26%
GalR3 conf: GalR3 (human) antagonism, confirmation; 1,600 compounds, 59% hits; inhibition, % at 3 µM; HEK293 GalR3 CNG cAMP biosensor, membrane potential fluorescence; galR3 fused to GalR1 carboxy tail; challenged with forskolin and galanin at EC90; AID 652245; shares compounds with GalR3 antag;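 active = inhibition above the primary screen's cutoff, the mean inhibition of all screened compounds plus 3 SD, cut at about 13% in these data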;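 note: 0% = forskolin plus galanin and 100% = forskolin alone with DMSO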
HEK-CNG parental: acts as nonspecific agonist in parental HEK-CNG cells | shares compounds with GalR3 antag | HEK293-CNG parental cells, cAMP membrane potential fluorescence; normalised: DMSO wells 0%, forskolin wells 100% | activation, % at 3 µM | 1,600 compounds, 10% hits | AID 652268; in the data active = activation above about 1.3%
Numbers without * were called inactive; . = not tested or not shown. Shown are actives, neighbours in structure and some others; about 2.5% of the full set was active somewhere.

SMILES	bovine MsrA act	NR2E3 ag-1	GalR3 antag	MsrA inhibitor	NR2E3 ag-2	NadD inh	GalR3 conf	HEK-CNG parental
COC(=O)C(C)Sc1nc2c(c(=O)[nH]c(=O)n2C)n1CCC(C)C (stereo not given)	2	-1	55*	0	-8	2	13*	1
CCOc1ccc(S(=O)(=O)NCc2cccnc2)cc1NC(=O)c1ccccc1	-3	.	1	0	-5	6	.	.
CCNC(=O)NC(=O)C(C)OC(=O)[C@H](C)NS(=O)(=O)c1c(C)c(C)cc(C)c1C (stereo not given in full)	-2	-1	39*	2	-5	0	-2	0
O=C(Nc1c(Cl)cc2c(c1Cl)Cc1cc([N+](=O)[O-])ccc1-2)C(Cl)Cl	0	.	7	0	-22	21	.	.
Cc1cccc(-c2nc3ccccc3c(=O)n2NC(=O)/C=C/c2ccc([N+](=O)[O-])cc2)c1	-4	-2	45*	0	-18	9	34*	0
O=Cc1c[nH]c2ccc(NC(=O)OCc3ccccc3)cc12	-10	.	-4	1	4	-2	.	.
COc1ccc(O)c(C(=O)c2cnc3nc4ccccc4n3c2)c1	-11	1	22*	2	-69	13	18*	1
O=C(O)CCc1ccc(-c2cccs2)n1NC(=O)c1ccc(O)cc1	2	0	0	2	3	2	.	.
CCC(/C=N/NC(=O)C1COc2ccccc2O1)CC (stereo not given)	-9	0	-14	1	21	0	.	.
CC1CCCC(NC(=O)CCNC(=O)c2ccccc2Cl)C1C (stereo not given)	-7	-3	-3	1	-25	-4	.	.
O=C(NCc1ccc(F)cc1)c1cc(C(=O)C2CC2)c[nH]1	-1	-2	1	1	-4	-2	.	.
COc1ccc(-c2cnc3c(NC(C)=O)cc(-c4ccccc4OC)cn23)cc1OC	1	.	13*	-1	-21	7	18*	0
COc1ccc(CC(=O)Nc2cccc(S(=O)(=O)N3CCCC3)c2)cc1OC	-2	-4	85*	1	46	-2	28*	-1
CC(C)(C)OC(=O)NCCCCCc1nnc(SCC(=O)Nc2cccc(Cl)c2)o1	-6	4	17*	-1	-3	-6	77*	-1
COc1ccc(CN(C)C(=O)c2ccc(OCC(=O)Nc3cccc(C(F)(F)F)c3)c(OC)c2)cc1	-1	.	18*	0	8	-6	85*	0
NCCCC[C@H](NC(=O)C1CCNCC1)c1nnc([C@@H](N)Cc2ccc(O)cc2)o1	-1	2	.	-1	-25	2	-1	0
COc1ccc(C2c3c(-c4cc(Cl)c(C)cc4O)n[nH]c3C(=O)N2Cc2cccnc2)cc1OC (stereo not given)	2	1	64*	0	-10	19	67*	1
C1=CC2CC1CC2CN1CCN(Cc2ccccc2)CC1 (stereo not given)	-9	3	.	0	20	-9	2	1.8*
O=C(CSc1ncnc2c1cnn2-c1ccccc1)Nc1ccccc1	3	-1	-2	1	-2	-2	.	.
CCOC(=O)c1c(C2CC2)csc1NC(=O)COC(=O)c1cnc(Cl)c(Cl)c1	-4	0	-2	-1	-5	-3	.	.
CCn1c(=O)[nH]c(=O)c2c(N)c(C(=O)c3ccccc3OC)sc21	-7	-5	15*	3	18	-3	-1	1
O=C(c1ccccc1)N1CCN(c2ccc([N+](=O)[O-])c(NCc3cccnc3)c2)CC1	-5	1	5	1	-6	-1	.	.
CSc1ccccc1C(=O)OCC(=O)NC1CCCCCCC1	0	.	-9	0	6	-5	.	.
COc1cc([N+](=O)[O-])cc(/C=N/NC(=O)c2cccnc2)c1O	-1	-2	54*	2	-7	-5	7	0
Cc1cc(C(=O)Nc2cccc([N+](=O)[O-])c2C)cs1	-3	-1	-3	1	-19	-8	.	.
SMILES	bovine MsrA act	NR2E3 ag-1	GalR3 antag	MsrA inhibitor	NR2E3 ag-2	NadD inh	GalR3 conf	HEK-CNG parental
CN(C(=O)c1ccc(S(=O)(=O)c2cccc(Cl)c2)c([N+](=O)[O-])c1)C1CCCCC1	-3	9	22*	1	-14	-5	-2	0
COc1ccc(-n2cnnc2SCC(=O)Nc2ccc(C(N)=O)cc2)cc1	-2	2	-7	0	-25	-4	.	.
Cc1ccc(C2=CC(=O)C[C@H](c3ccc4c(c3)OCO4)C2)cc1	-5	2	-5	-1	-5	-2	.	.
COc1ccc(CC(=O)NNC(=O)CCc2ccccc2)cc1	-3	4	-6	1	16	1	.	.
O=C(COC(=O)c1cccc(Br)c1)Nc1ccc2[nH]c(=O)[nH]c2c1	-2	0	32*	1	-1	-6	49*	0
CCCCOc1ccc(C(=O)N/C(=C/C=C/c2ccccc2)C(=O)NC)cc1	-13	-2	-7	3	5	-2	.	.
C=CCn1c(-c2ccc(S(=O)(=O)N3CCOCC3)cc2)csc1=Nc1ccccc1	0	0	-3	1	23	4	.	.
O=C(Nc1cccnc1)/C(N=Nc1c(Cl)cccc1Cl)=C(\O)c1ccccc1	-5	-1	0	0	9	3	.	.
COc1ccc2c(c1)C(NC(=O)C(F)(F)F)CC21CCCCC1 (stereo not given)	.	.	-9	0	.	.	.	.
COc1ccc(-c2cc(-c3n[nH]c(=S)n3-c3ccccc3OC)[nH]n2)cc1	-2	1	22*	0	0	8	17*	0
COc1cc(-c2[nH]nc3c2C(c2ccoc2)C(C#N)=C(N)O3)cc(OC)c1OC (stereo not given)	-4	-2	19*	0	3	1	2	0
CCCc1ccc(C(=O)NC(=O)c2ccccc2O)cc1	1	-3	13*	1	6	4	49*	-1
COc1ccc(CCC(=O)Nc2ccc(Cl)c(S(=O)(=O)N3CCCC3)c2)cc1	-9	0	66*	0	2	-4	112*	0
O=C(Nn1c(SCc2cccc([N+](=O)[O-])c2)nc2ccccc2c1=O)c1ccccc1	-5	2	0	1	-130	10	.	.
O=C(CSc1nc2ccccc2[nH]1)Nc1c(F)c(F)c(F)c(F)c1F	-1	6	16*	1	4	-2	7	-1

Compound activity: PubChem BioAssay, several laboratories
